# Measured values: ChEMBL document CHEMBL4052732, “Design, synthesis and biological evaluation of GPR55 agonists” (Bioorg Med Chem, 2017)
# Columns and labels:
# [1] = molecular target: T1, G-protein coupled receptor 55 (Homo sapiens, UniProt Q9Y2T6); test: Agonist activity at beta-galactosidase enzyme fragment-fused GPR55 (unknown origin) expressed in CHOK1 cells assessed as increase in N-terminal deletion beta-galactosidase mutant-tagged beta arrestin recruitment measured for 1 sec by chemiluminescence based pathhunter assay; assay type: functional, cell-based
# Outline: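 CHO-K1 cells stably co-expressing the receptor–β-gal fragment fusion and the β-arrestin–deletion-mutant fusion, kept in selection medium, passaged up to 10 times. Ligands tested from 0.5 nM to 30 μM. Chemiluminescent substrate signal read at room temperature for 1 s. Vehicle readings subtracted from ligand readings (RLU), and EC50 obtained from these values. LPI served as positive control. Run in triplicate, repeated at least 3 times.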
# Target sequence in this assay (Q9Y2T6 whole entry, looked up, stated change not applied, the tested form may be a part): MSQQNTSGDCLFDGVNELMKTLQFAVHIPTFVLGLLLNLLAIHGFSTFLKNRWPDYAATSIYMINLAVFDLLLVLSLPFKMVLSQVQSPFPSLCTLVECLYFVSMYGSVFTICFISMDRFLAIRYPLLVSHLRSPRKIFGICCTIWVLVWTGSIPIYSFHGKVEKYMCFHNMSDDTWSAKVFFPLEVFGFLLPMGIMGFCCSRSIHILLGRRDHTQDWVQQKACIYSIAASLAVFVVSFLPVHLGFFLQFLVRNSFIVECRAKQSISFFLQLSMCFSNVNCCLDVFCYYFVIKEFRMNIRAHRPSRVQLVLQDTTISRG
# [2] = molecular target: Cannabinoid receptor 1 (Homo sapiens, UniProt P21554); test: Agonist activity at human brain CB1 receptor expressed in U2OS cells assessed as increase in beta arrestin recruitment after 60 mins by fluorescence assay; assay type: functional, cell-based
# Sequence of Cannabinoid receptor 1 (P21554 whole entry): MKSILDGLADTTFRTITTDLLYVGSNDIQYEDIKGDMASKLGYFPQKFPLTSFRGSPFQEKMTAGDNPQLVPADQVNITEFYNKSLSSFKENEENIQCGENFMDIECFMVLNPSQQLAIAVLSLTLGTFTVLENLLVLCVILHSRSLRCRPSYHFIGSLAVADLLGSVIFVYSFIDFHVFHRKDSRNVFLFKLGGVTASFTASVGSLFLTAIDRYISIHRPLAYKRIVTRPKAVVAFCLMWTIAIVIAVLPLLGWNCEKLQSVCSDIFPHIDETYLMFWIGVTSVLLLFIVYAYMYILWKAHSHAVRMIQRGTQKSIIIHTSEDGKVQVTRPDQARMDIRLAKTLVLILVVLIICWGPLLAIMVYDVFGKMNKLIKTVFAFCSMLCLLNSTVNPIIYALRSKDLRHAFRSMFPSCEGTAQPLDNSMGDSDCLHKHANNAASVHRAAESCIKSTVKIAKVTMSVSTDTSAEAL
# [3] = molecular target: Cannabinoid receptor 2 (Homo sapiens, UniProt P34972); test: Agonist activity at human CB2 receptor expressed in U2OS cells assessed as increase in GFP-tagged beta arrestin recruitment after 75 mins by fluorescence assay; assay type: functional, cell-based
# Sequence of Cannabinoid receptor 2 (P34972 whole entry): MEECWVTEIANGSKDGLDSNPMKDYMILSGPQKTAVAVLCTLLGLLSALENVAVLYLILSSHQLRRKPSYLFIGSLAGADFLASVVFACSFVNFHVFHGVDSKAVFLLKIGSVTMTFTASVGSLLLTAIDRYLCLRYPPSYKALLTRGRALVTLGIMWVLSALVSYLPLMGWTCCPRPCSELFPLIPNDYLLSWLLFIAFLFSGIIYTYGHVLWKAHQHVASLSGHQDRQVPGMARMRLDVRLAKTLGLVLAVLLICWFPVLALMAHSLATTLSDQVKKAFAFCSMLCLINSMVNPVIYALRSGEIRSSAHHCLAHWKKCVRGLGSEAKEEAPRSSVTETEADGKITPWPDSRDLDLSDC
# [4] = molecular target: T1, G-protein coupled receptor 55; test: Agonist activity at HA-epitope-tagged variant of GPR55E with serine enhanced C terminus (unknown origin) expressed in human U2OS cells assessed as increase in GFP-tagged beta arrestin2 recruitment after 75 mins by fluorescence assay; assay type: cell-based
# Target sequence in this assay (Q9Y2T6 whole entry, looked up, the tested form may be a part): as the sequence (Q9Y2T6 whole entry, looked up, stated change not applied, the tested form may be a part) above
SMILES,EC50 [1] [nM],other results
O=C(NC(=S)Nc1ccc(S(=O)(=O)N(Cc2ccc(CO)o2)c2ccccc2)cc1)c1ccc2cccnc2c1,600,–
COc1ccc2cc(C)c3nnc(SCC(=O)Nc4nc(-c5ccc(F)cc5)cs4)n3c2c1,–,EC50 [2]: > 30000 nM; EC50 [3]: > 30000 nM; EC50 [4]: 160 nM
COc1ccccc1/C=C/C(=O)NC(=S)Nc1ccc(S(=O)(=O)Nc2ccccc2)cc1,600,–
O=C(NC(=S)Nc1ccc(S(=O)(=O)N(Cc2ccncc2)c2ccccc2)cc1)c1ccc2cccnc2c1,900,–
COc1ccccc1/C=C/C(=O)NC(=S)Nc1ccc(S(=O)(=O)N(Cc2ccc(CO)o2)c2ccccc2)cc1,100,–
CN(c1ccccc1)S(=O)(=O)c1ccc(NC(=S)NC(=O)c2cnc3ccccc3c2)cc1,> 30000,–
COc1ccccc1/C=C/C(=O)NC(=S)Nc1ccc(S(=O)(=O)N(Cc2ccc(O)cc2)c2ccccc2)cc1,500,–
O=C(NC(=S)Nc1ccc(S(=O)(=O)N(CCO)c2ccccc2)cc1)c1ccc2cc(CCO)ccc2c1,20000,–
COc1ccccc1/C=C/C(=O)NC(=S)Nc1ccc(S(=O)(=O)NCCO)cc1,> 30000,–
O=C(NC(=S)Nc1ccc(S(=O)(=O)N(CCO)c2ccccc2)cc1)c1ccc2cccnc2c1,200,–
COc1ccccc1/C=C/C(=O)NC(=S)Nc1ccc(S(=O)(=O)Nc2onc(C)c2C)cc1,> 30000,–
CN(c1ccccc1)S(=O)(=O)c1ccc(NC(=S)NC(=O)c2ccc3cc(CCO)ccc3c2)cc1,300,–
COc1ccccc1/C=C/C(=O)NC(=S)Nc1ccc(S(=O)(=O)N(CCO)c2ccccc2)cc1,700,–
O=C(NC(=S)Nc1ccc(S(=O)(=O)N(Cc2ccc(O)cc2)c2ccccc2)cc1)c1ccc2cccnc2c1,500,–
COc1ccccc1/C=C/C(=O)NC(=S)Nc1ccc(S(=O)(=O)N(Cc2ccncc2)c2ccccc2)cc1,300,–
CN(c1ccccc1)S(=O)(=O)c1ccc(NC(=S)NC(=O)c2ccc3cccnc3c2)cc1,1000,–
COc1ccccc1/C=C/C(=O)NC(=S)Nc1ccc(S(=O)(=O)N(Cc2ccccc2O)c2ccccc2)cc1,2000,–
COc1ccccc1/C=C/C(=O)NC(=S)Nc1ccc(S(=O)(=O)N(C)c2ccncc2)cc1,500,–
CN(c1ccccc1)S(=O)(=O)c1ccc(NC(=S)NC(=O)c2ccc3cc(CO)ccc3c2)cc1,4000,–
Cc1cccc(N2CCN(C(=O)c3cc(S(=O)(=O)N(C)C)ccc3N3CCCC3)CC2)c1C,–,EC50 [2]: > 30000 nM; EC50 [3]: > 30000 nM; EC50 [4]: 260 nM
O=C(NC(=S)Nc1ccc(S(=O)(=O)N(Cc2ccc(CO)o2)c2ccccc2)cc1)c1ccc2cc(CCO)ccc2c1,6000,–
COc1ccccc1/C=C/C(=O)NC(=S)Nc1ccc(S(=O)(=O)NCC(O)CO)cc1 (stereo not given),> 30000,–
COc1ccccc1/C=C/C(=O)NC(=S)Nc1ccc(S(=O)(=O)N(C)c2ccccc2)cc1,–,EC50 [2]: > 30000 nM; EC50 [3]: > 30000 nM; EC50 [4]: 110 nM
COc1ccccc1/C=C/C(=O)NC(=S)Nc1ccc(S(=O)(=O)N(Cc2cccc(O)c2)c2ccccc2)cc1,2000,–
